Holding throughout (format): functional, cell-based
For one test, the system named is KB. Nature of the test: Cytotoxicity against human KB cells after 3 days by sulforhodamine B assay. Particulars: 72 h. The gist of the method: (§1)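 Freshly trypsinized cells seeded at 5000 per well; compounds added from DMSO-diluted stock. Cells grown in RPMI-1640 with 25 mM HEPES, 0.25% sodium bicarbonate, 10% FBS and 100 μg/mL kanamycin. After three days, attached cells fixed with cold 10% TCA and stained with 0.4% SRB. Bound dye solubilized and absorbance read at 562 nm. EC50 (50% growth reduction) averaged from at least three independent determinations.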
Background: In SRB staining, fixed cells bind dye roughly in proportion to their protein.

The next test concerns HCT-8. Nature of the test: Cytotoxicity against human HCT8 cells after 3 days by sulforhodamine B assay. Particulars: HCT-8, 72 h. The gist of the method:
as §1

In a further test the test system is PC-3. Nature of the test: Cytotoxicity against human PC3 cells after 3 days by sulforhodamine B assay. Particulars: PC-3, 72 h. The gist of the method:
as §1

For the next test, the system named is DU-145. Nature of the test: Cytotoxicity against human DU145 cells after 3 days by sulforhodamine B assay. Particulars: DU-145, 72 h. Put shortly:
as §1

A further test relates to MCF7. Nature of the test: Cytotoxicity against human MCF7 cells after 3 days by sulforhodamine B assay. Particulars: MCF7, 72 h. Put shortly:
as §1

The next test has as its system A549. Nature of the test: Cytotoxicity against human A549 cells after 3 days by sulforhodamine B assay. Particulars: A549, 72 h. Put shortly: as §1
Test [1] can be described thus: Cytotoxicity against human KBVIN cells after 3 days by sulforhodamine B assay. Particulars: 72 h. The gist of the method: as §1

Converted amounts (≈) assume the structure as drawn.

Broadly, the EC50 is the concentration at which the effect is half-maximal. High values mean weaker potency, low ones greater potency. In turn, `COC1=CC(=O)c2ccc3cc(OC)c(OC)cc3c2C1=O` [SPHENONE A] gave an EC50 in the test on KB of 2.7 µg/mL (≈ 9.05 µM).
`COc1cc(O)c(-c2c(O)cc(OC)c3c2CCc2cc(O)ccc2-3)c2c1-c1ccc(O)cc1CC2`: the EC50 is 4.6 µg/mL in the test on HCT-8; 5.37 µg/mL (≈ 11.1 µM) in the test on PC-3; 4.11 µg/mL (≈ 8.52 µM) in the test on DU-145; 3.5 µg/mL with MCF7; 4.61 µg/mL in the test with A549; 3.96 µg/mL (≈ 8.21 µM) in test [1]. For the same compound, the EC50 in the test with KB stood at 4.4 µg/mL (≈ 9.12 µM).
As for `COc1cc2c(c(OC)c1O)-c1c(O)ccc(O)c1CC2` [CALANHYDROQUINONE A], the EC50 in the test on HCT-8 worked out at 4.57 µg/mL; with PC-3, 2.52 µg/mL (≈ 8.74 µM); in the test on DU-145, 5.84 µg/mL (≈ 20.3 µM); in the test on MCF7 it was 2.31 µg/mL; with A549, 3.58 µg/mL; in test [1], 5.37 µg/mL (≈ 18.6 µM). This compound came in with an EC50 with KB of 3.47 µg/mL (≈ 12 µM).
Consider `COc1cc(O)c(-c2c(O)cc(OC)c3c2ccc2cc(O)ccc23)c2c1-c1ccc(O)cc1CC2` [CIRRHOPETALANTHRIN], for which the EC50 with HCT-8 is 7.3 µM; with MCF7 it was 12.5 µM; in the test with A549 it was 11.2 µM.
With `COc1cc2c(cc1O)CCc1cc(O)cc(OC)c1-2`, the EC50 in the test on HCT-8 was found to be 4.55 µg/mL; in the test with PC-3, 2.67 µg/mL (≈ 9.81 µM); in the test on DU-145 it was 5.38 µg/mL (≈ 19.8 µM); with MCF7, 2.59 µg/mL; in the test on A549, 4.24 µg/mL; in test [1], 5.84 µg/mL (≈ 21.4 µM). In the test with KB, this compound had an EC50 of 3.9 µg/mL (≈ 14.3 µM).
As for `COC1=CC(=O)c2ccc3cc(OC)c(O)c(OC)c3c2C1=O` [CALANQUINONE B], the EC50 in the test with HCT-8 was 4.56 µg/mL; with PC-3, 1.55 µg/mL (≈ 4.93 µM); in the test on DU-145, 6.45 µg/mL (≈ 20.5 µM); in the test with MCF7, 1.81 µg/mL; in the test on A549, 4.54 µg/mL; in test [1], 13.3 µg/mL (≈ 42.3 µM). This compound displayed an EC50 in the test on KB of 6.46 µg/mL (≈ 20.6 µM).
Take `COc1cc(O)cc2c1-c1ccc(O)cc1CC2`: the concentration for a half-maximal effect (EC50) with HCT-8 came out at 3.84 µg/mL; in the test with PC-3 it was 2.82 µg/mL (≈ 11.6 µM); in the test on DU-145, 4.79 µg/mL (≈ 19.8 µM); with MCF7 it was 1.8 µg/mL; in the test on A549, 5.05 µg/mL; in test [1], 7.92 µg/mL (≈ 32.7 µM). In the test on KB, the EC50 was found to be 3.4 µg/mL (≈ 14 µM).
Consider `COc1cc(O)c2c(c1)CCc1ccc(O)c(OC)c1-2` [CALANPHENANTHRENE A], for which the EC50 in the test on HCT-8 amounted to 6.73 µg/mL; in the test on PC-3 it was 7.06 µg/mL (≈ 25.9 µM); in the test with DU-145 it was 13.2 µg/mL (≈ 48.5 µM); in the test with MCF7, 6.52 µg/mL; with A549, 7.71 µg/mL; in test [1], 5.48 µg/mL (≈ 20.1 µM). The same compound came in with a concentration giving a half-maximal response (EC50) in the test with KB of 11.8 µg/mL (≈ 43.3 µM).
Regarding `COc1cc2c(c(OC)c1OC)-c1c(O)ccc(O)c1CC2` [CALANHYDROQUINONE C], the EC50 in the test with HCT-8 is 3.96 µg/mL; with PC-3, 0.85 µg/mL (≈ 2.81 µM); with DU-145, 3.78 µg/mL (≈ 12.5 µM); in the test on MCF7, 1.7 µg/mL; with A549, 2.36 µg/mL; in test [1], 4.73 µg/mL (≈ 15.6 µM). Also, it took 2.86 µg/mL (≈ 9.46 µM) to reach a half-maximal effect in the test on KB (EC50).
Turning to `CC(=O)O[C@H]1C(=O)[C@@]2(C)[C@H]([C@H](OC(=O)c3ccccc3)[C@]3(O)C[C@H](OC(=O)[C@H](O)[C@@H](NC(=O)c4ccccc4)c4ccccc4)C(C)=C1C3(C)C)[C@]1(OC(C)=O)CO[C@@H]1C[C@@H]2O` [PACLITAXEL], the EC50 in the test on HCT-8 is 0.21 µg/mL; in the test with PC-3, 0.0097 µg/mL (≈ 0.0114 µM); in the test on DU-145, less than 0.005 µg/mL; in the test on MCF7, 0.0072 µg/mL; in the test on A549, less than 0.005 µg/mL; in test [1] it was 2.16 µg/mL (≈ 2.53 µM). In the test with KB, the EC50 is less than 0.005 µg/mL.
In the test with KB, `COC1=CC(=O)c2ccc3ccccc3c2C1=O` [ANNOQUINONE A] gave a half-maximal effective concentration (EC50) of 0.16 µg/mL (≈ 0.672 µM).
With `COc1cc2c(c(OC)c1O)C1=C(CC2)C(=O)C=CC1=O` [CALANQUINONE C], the EC50 was 4.14 µg/mL with HCT-8; 2.07 µg/mL (≈ 7.23 µM) in the test on PC-3; 4.34 µg/mL (≈ 15.2 µM) in the test on DU-145; 2.12 µg/mL in the test with MCF7; 3.58 µg/mL with A549; 4.68 µg/mL (≈ 16.3 µM) in test [1]. A half-maximal effect with KB (EC50) was put at 2.97 µg/mL (≈ 10.4 µM).
For `COc1cc2ccc3cccc(O)c3c2c(OC)c1O` [BULBOPHYLLANTHRIN], the EC50 amounted to 5.26 µg/mL with HCT-8; 3.38 µg/mL (≈ 12.5 µM) with PC-3; 8.29 µg/mL (≈ 30.7 µM) in the test with DU-145; 3.26 µg/mL with MCF7; 5.06 µg/mL in the test on A549; 6.99 µg/mL (≈ 25.9 µM) in test [1]. The same compound came in with an EC50 in the test on KB of 5.63 µg/mL (≈ 20.8 µM).
Regarding `COc1c(O)cc2c(c1OC)-c1c(O)ccc(O)c1CC2` [CALANHYDROQUINONE B], the EC50 with HCT-8 was 5.16 µg/mL; with PC-3 it was 2.62 µg/mL (≈ 9.09 µM); in the test with DU-145, 5.46 µg/mL (≈ 18.9 µM); with MCF7, 3.28 µg/mL; in the test with A549 it was 4.07 µg/mL; in test [1] it was 5.24 µg/mL (≈ 18.2 µM). This compound also displayed an EC50 with KB of 3.75 µg/mL (≈ 13 µM).
`COC1=CC(=O)c2ccc3cc(OC)c(OC)c(O)c3c2C1=O` [CALANQUINONE A]: the EC50 in the test with HCT-8 is 0.2 µg/mL; in the test on PC-3 it was 0.16 µg/mL (≈ 0.509 µM); with DU-145, 0.34 µg/mL (≈ 1.08 µM); in the test with MCF7, less than 0.02 µg/mL; in the test on A549, 0.19 µg/mL; in test [1], 0.45 µg/mL (≈ 1.43 µM). This compound also yielded an EC50 in the test on KB of 0.32 µg/mL (≈ 1.02 µM).

For the origin of these results see ChEMBL document CHEMBL1152308, “Cytotoxic phenanthrenequinones and 9,10-dihydrophenanthrenes from Calanthe arisanensis” (J Nat Prod, 2009).
